Test results from paper PMC8603004 (EFSA Journal, 2021).
“And” between values parts separate entries of the source, which are not always exact repeats. Equal entries are not always repeated.

What was measured:
[1] = Mass balance with volatile trapping and tissue distribution study; type: in vivo, male Wistar rats
Method in brief: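 Mass balance under OECD TG 417 in male Wistar rats given a single oral dose of 500 mg/kg bw 14C-labelled test compound. Rats were housed individually in air-tight glass metabolism cages. Volatiles were adsorbed in trapping solutions over 0–8 h and 8–24 h, and urine and faeces were collected over 0–24 h. Tissues, carcass and GI contents were taken at 24 h and results expressed as % of dose.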

[2] = test system: Holstein Friesian dairy cows; experiment: Dose‐range finding study in dairy cows; type: in vivo; details: group 10× (16 g 3‐NOP/day, 800 mg/kg complete feed) compared to the control
[3] = Incubation of 14C‐3‐NOP in liver fractions; type: in vitro ADME; details: Sprague-Dawley, rat, liver cytosol
Method in brief: (§1)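 14C-labelled test compound was incubated with or without NAD+ in liver S9, cytosol and microsomes from Sprague–Dawley rat, Wistar Han rat, Beagle dog and human. Aliquots were taken at several time points and the proteins precipitated. Supernatants were analysed by liquid scintillation counting and radio-HPLC, and half-life was derived from the time course.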

Wistar Han rats = type: in vivo; details: males and females; effects on spermatogenesis and corpora lutea
[4] = Incubation of 14C‐3‐NOP in liver fractions; type: in vitro ADME; details: Beagle, dog, liver S9
Method in brief: as §1

[5] = ADME of 14C‐3‐NOP following single or multiple oral administration; type: in vivo, rat; details: for Radioactivity in plasma 48 h after the last dose: 50 mg/kg bw for five days
Incubation of = details: for 3‐NOP concentration remaining at t = 24 h: 38°C
[6] = test system: bone marrow cells of Wistar WI (Han) rats; experiment: In vivo micronucleus test, oral gavage
[7] = test system: human peripheral blood lymphocytes; experiment: In vitro micronucleus assay; type: cell-based
[8] = Third in vitro rumen fluid trial; details: for 3‐NOP concentration remaining after 16 h: 39°C
Beagle dogs = experiment: 90‐day oral gavage study; type: in vivo
[9] = test system: New Zealand White rabbits; experiment: Prenatal developmental toxicity study; details: rabbit, in vivo
[10] = Overall NOAEL and health‐based guidance value
[11] = test system: human lymphoblastoid TK6 cells; experiment: In vitro micronucleus assay; details: with and without S9, up to 1,220 μg/mL
CByB6F1 Hybrid mice = experiment: 28‐day oral gavage study with toxicokinetic evaluation of NOPA; type: in vivo
[12] = test system: dairy cows, beef cattle and sheep; details: 100 mg 3‐NOP/kg DMI; cited from earlier work
[13] = single 50 mg/kg bw, males, 48 h
[14] = trial iii, 500 mg/kg bw, 1 h, females
[15] = trial iii, 500 mg/kg bw, 1 h, males
[16] = trial iv, 5 x 50 mg/kg bw, 48 h after last administration, females
[17] = trial iv, 5 x 50 mg/kg bw, 48 h after last dose, males
[18] = males, 700 mg/kg bw per day (control 0/10)

SMILES: O=[N+]([O-])OCCCO [3‐NOP, propan‐1,3‐diol‐mononitrate]
- Radioactivity exhaled ([1]; 0 to 8 h post‐dose): 64.3%
- Dose recovered in faeces ([1]; 0 to 24 h): 1.2 % of the dose
- Dose recovered in urine ([1]; 0 to 24 h): 9.8 % of the dose
- Radioactivity exhaled ([1]; 8 to 24 h post‐dose): 13.0%
- Dose in the gastrointestinal tract content ([1]; 24 h): 0.5 % of the dose
- Dose remaining in the tissues and carcass ([1]; 24 h): 7.7 % of the dose
- Overall recovery of radioactivity ([1]; 24 h): 99.3%
- Dose recovered from the volatile traps (almost all as 14CO2) ([1]; 24 h after single oral 500 mg/kg bw): 77.4 % of the dose
- Mean concentration of radioactive compounds in blood ([1]; 24 h post‐dose): 48.7 μg 3‐NOP‐eq/g
- Radioactivity concentration in adrenal glands ([1]; 24 h post‐dose): 159.3 μg 3‐NOP‐eq/g
- Radioactivity concentration in brain ([1]; 24 h post‐dose): 24.8 μg 3‐NOP‐eq/g
- Radioactivity concentration in fat ([1]; 24 h post‐dose): 58.9 μg 3‐NOP‐eq/g
- Radioactivity concentration in kidney ([1]; 24 h post‐dose): 118.4 μg 3‐NOP‐eq/g
- Radioactivity concentration in liver ([1]; 24 h post‐dose): 184.5 μg 3‐NOP‐eq/g
- Radioactivity concentration in muscle ([1]; 24 h post‐dose): 42.4 μg 3‐NOP‐eq/g
- Skin corrosion potential (Skin corrosion study): not corrosive to skin
- Feed intake [2]: significantly (p < 0.05) reduced
- Skin irritation potential (Skin irritation study): skin irritant
- half-life [3]: 42 min
- NOAEL (Wistar Han rats): 100 mg 3‐NOP/kg bw per day
- half-life [4]: 66 min
- Parent compound in the stomach and caecum ([5]; 500 mg/kg, 1 h, females): 70 % of administered dose
- Parent compound in the stomach and caecum ([5]; 500 mg/kg, 1 h, males): 83 % of administered dose
- Parent compound in the liver ([5]; 500 mg/kg, 1 h, two values given, sexes not named): 3.5 % of TRR
- Total mean recovery of administered radioactivity ([5]; single 50 mg/kg bw, females): 91.1%
- Urinary excretion, mean ([5]; single 50 mg/kg bw, females): 4.8%
- Mean radioactivity in plasma 48 h after dosing ([5]; single 50 mg/kg bw, females, 50 mg/kg): 4.2 μg 3‐NOP‐eq/mL and 4.22 μg 3‐NOP‐eq/mL
- Total mean recovery of administered radioactivity ([5]; single 50 mg/kg bw, males): 95.9%
- Urinary excretion, mean ([5]; single 50 mg/kg bw, males): 6.3%
- Administered radioactivity recovered in expired air ([5]; single 50 mg/kg bw, males and females): about 80%
- Mean concentration of TR in adrenals [5, 13]: 19.5 μg 3‐NOP‐eq/g
- Mean concentration of TR in bone marrow [5, 13]: 14.3 μg 3‐NOP‐eq/g
- Mean concentration of TR in kidneys [5, 13]: 10.9 μg 3‐NOP‐eq/g
- Mean concentration of TR in liver [5, 13]: 12.6 μg 3‐NOP‐eq/g
- Mean radioactivity in plasma 48 h after dosing ([5]; single 50 mg/kg bw, males, 50 mg/kg): 7.0 μg 3‐NOP‐eq/mL and 7.03 μg 3‐NOP‐eq/mL
- Administered radioactivity recovered in expired air ([5]; single 500 mg/kg bw, females): 61.7%
- Total mean recovery of administered radioactivity ([5]; single 500 mg/kg bw, females): 85.3%
- Urinary excretion, mean ([5]; single 500 mg/kg bw, females): 13.1%
- Mean radioactivity in plasma 48 h after dosing ([5]; single 500 mg/kg bw, females, 500 mg/kg): 34.5 μg 3‐NOP‐eq/mL and 34.47 μg 3‐NOP‐eq/mL
- Administered radioactivity recovered in expired air ([5]; single 500 mg/kg bw, males): 73.5%
- Total mean recovery of administered radioactivity ([5]; single 500 mg/kg bw, males): 93.2%
- Urinary excretion, mean ([5]; single 500 mg/kg bw, males): 11.3%
- Mean radioactivity in plasma 48 h after dosing ([5]; single 500 mg/kg bw, males, 500 mg/kg): 51.9 μg 3‐NOP‐eq/mL and 51.92 μg 3‐NOP‐eq/mL
- Mean concentration of TR in plasma ([5]; trial iii, 500 mg/kg bw, 15 min, females): 477 μg 3‐NOP‐eq/mL
- Mean concentration of TR in plasma ([5]; trial iii, 500 mg/kg bw, 15 min, males): 396 μg 3‐NOP‐eq/mL
- Mean concentration of TR in plasma ([5]; trial iii, 500 mg/kg bw, 45 min, females): 629 μg 3‐NOP‐eq/mL
- Mean concentration of TR in plasma ([5]; trial iii, 500 mg/kg bw, 45 min, males): 512 μg 3‐NOP‐eq/mL
- Mean concentration of TR in plasma [5, 14]: 583 μg 3‐NOP‐eq/mL
- TR in kidneys [5, 14]: 865 μg 3‐NOP‐eq/g
- TR in liver [5, 14]: 622 μg 3‐NOP‐eq/g
- Mean TR in kidneys [5, 15]: 636 μg 3‐NOP‐eq/g
- Mean TR in liver [5, 15]: 655 μg 3‐NOP‐eq/g
- Mean TR in lungs [5, 15]: 494 μg 3‐NOP‐eq/g
- Mean TR in pancreas [5, 15]: 471 μg 3‐NOP‐eq/g
- Mean concentration of TR in plasma [5, 15]: 467 μg 3‐NOP‐eq/mL
- Time of TR max in plasma ([5]; trial iii, 500 mg/kg bw, all animals): 45 min
- Radioactivity in plasma 48 h after the last dose ([5]; trial iv, females): 11.7 μg 3‐NOP‐eq/mL
- Radioactivity in plasma 48 h after the last dose ([5]; trial iv, males): 14.4 μg 3‐NOP‐eq/mL
- TR in adrenals [5, 16]: 57.0 μg 3‐NOP‐eq
- TR in bone marrow [5, 16]: 21.3 μg 3‐NOP‐eq/g
- TR in kidneys [5, 16]: 30.0 μg 3‐NOP‐eq
- TR in liver [5, 16]: 32.3 μg 3‐NOP‐eq
- TR in lungs [5, 16]: 20.7 μg 3‐NOP‐eq/g
- TR in ovaries [5, 16]: 35.7 μg 3‐NOP‐eq
- TR in pancreas [5, 16]: 21.6 μg 3‐NOP‐eq/g
- TR in renal fat [5, 16]: 34.1 μg 3‐NOP‐eq
- TR in spleen [5, 16]: 20.1 μg 3‐NOP‐eq/g
- TR in thymus [5, 16]: 24.7 μg 3‐NOP‐eq/g
- TR in adrenals [5, 17]: 51.2 μg 3‐NOP‐eq/g
- TR in bone marrow [5, 17]: 34.1 μg 3‐NOP‐eq/g
- TR in epididymis [5, 17]: 18.2 μg 3‐NOP‐eq/g
- TR in kidneys [5, 17]: 34.8 μg 3‐NOP‐eq/g
- TR in liver [5, 17]: 34.9 μg 3‐NOP‐eq/g
- TR in lungs [5, 17]: 18.7 μg 3‐NOP‐eq/g
- TR in pancreas [5, 17]: 20.0 μg 3‐NOP‐eq/g
- TR in prostate [5, 17]: 24.6 μg 3‐NOP‐eq/g
- TR in spleen [5, 17]: 22.9 μg 3‐NOP‐eq/g
- TR in thymus [5, 17]: 28.5 μg 3‐NOP‐eq/g
- Mean cumulative excretion via the expired air ([5]; trial iv, 48 h after the last dose): about 70 % of the total administered radioactivity
- Radioactivity in carcass ([5]; trial iv, females): 3.6%
- Total mean recovery of the administered radioactivity ([5]; trial iv, females): 83.1%
- Radioactivity in carcass ([5]; trial iv, males): 3.5%
- Total mean recovery of the administered radioactivity ([5]; trial iv, males): 86.4%
- Radioactivity in the non‐dissolved fractions (Incubation of; 2.2 mg/L): ≤ 5.5%
- 3‐NOP concentration remaining at t = 24 h (Incubation of; 2.2 mg/L, anaerobic): 0%
- Radioactivity in the non‐dissolved fractions (Incubation of; 23 mg/L): 7%
- 3‐NOP concentration remaining at t = 24 h (Incubation of; 23 mg/L, anaerobic): < 0.1%
- Radioactivity in the trapped gas phases (Incubation of; 23 or 2.2 mg/L, up to 24 h at 38°C, anaerobic, pH about 6.2): ≤ 0.1 % of the total radioactivity
- 3‐NOP concentration remaining (Incubation of; after 6 h): 54%
- 3‐NOP concentration remaining (Incubation of; after 12 h): 6%
- Abiotic degradation of 3‐NOP to propane‐1,3‐diol (Incubation of; control samples (no or only minor)): 9.8%
- Skin sensitisation potential (Skin sensitisation study): did not show any skin sensitisation potential
- In vivo MN test result ([6]; 375, 750 and 1,500 mg/kg bw by gavage): Equivocal results
- Dose showing severe symptoms and mortality ([6]; dose‐range finding test, gavage): 2,000 mg/kg bw
- Frequency of micronuclei ([7]; 164, 512 and 1,211 μg/mL, with and without S9‐mix): no increase in the frequency of micronuclei
- Cytotoxicity ([7]; up to 1,211 μg/mL): No cytotoxicity
- 3‐NOP concentration remaining after 16 h ([8]; 1 mg/L, anaerobic, n = 6): 0.9%
- 3‐NOP concentration remaining after 16 h ([8]; aerobic control, n = 2): 39.4%
- Radioactivity in the non‐dissolved fractions ([8]; sheep, goat and cow rumen fluids, 1 mg/L, 16 h at 39°C, anaerobic): ≤ 5.5%
- NOAEL (Beagle dogs; females, severe clinical signs in one female): 100 mg 3‐NOP/kg bw per day
- NOAEL (Beagle dogs; males): 300 mg 3‐NOP/kg bw per day
- NOAEL for maternal and developmental toxicity [9]: at least 450 mg/kg bw per day
- Health‐based guidance value (acceptable daily intake, ADI) ([10]; NOAEL 100 mg/kg bw per day, uncertainty factor of 100): 1 mg 3‐NOP/kg bw per day
- Overall NOAEL ([10]; subchronic toxicity studies in rats, mice and dogs): 100 mg/kg bw per day
- Micronuclei, overall result [11]: weak increase in micronuclei
- Reduction in mean overall food consumption (CByB6F1 Hybrid mice; 700 mg/kg bw per day, vs control): 6%
- NOAEL (CByB6F1 Hybrid mice; blood biochemical changes at 300 mg/kg bw per day): 100 mg 3‐NOP/kg bw per day
- Decrease of absolute thymus weight (CByB6F1 Hybrid mice; males, 700 mg/kg bw per day): 22%
- Decrease of relative thymus weight (CByB6F1 Hybrid mice; males, 700 mg/kg bw per day): 23%
- Incidence of mild inflammation of the eye striated muscle (CByB6F1 Hybrid mice; [18]): 4/10
- Incidence of minimal to mild adrenal cortical vacuolation (CByB6F1 Hybrid mice; [18]): 4/10
- Decrease of CH4 [12]: about 20%
